# Active and inactive are the calls of the source. No cut-off for these calls is given here.
# What was measured:
# HeLa [1] = assay: Antiproliferative activity against human HeLa cells at 20 ug/ml after 48 hrs by MTS assay; assay type: functional, cell-based
# Method in brief: (§1)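 Cells seeded at (2−5) × 10^3 per well in 96-well plates and allowed to attach overnight. Medium was then replaced with medium containing test compound by serial dilution from 100 mM DMSO stocks, or 0.1% DMSO, with cisplatin as positive control. Incubation was 48 h at 37 °C in 5% CO2, then MTS was added for 90 min at 37 °C. Absorbance read at 490 nm; triplicate.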
# MCF7 = assay: Antiproliferative activity against human MCF7 cells at 20 ug/ml after 48 hrs by MTS assay; assay type: functional, cell-based; method in brief: as §1
# HeLa [2] = assay: Induction of autophagy in human HeLa cells assessed as effect on ratio of SQSTM1/p62 to actin at 15 uM after 2 hrs by immunoblot method relative to control; assay type: functional
# Method in brief: (§2)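 Lysis used Triton X-100/glycerol buffer: 50 mM Tris-HCl pH 7.4, 4 mM EDTA, 2 mM EGTA, 1 mM DTT, 1% Triton X-100, 1% SDS and protease inhibitors. Lysates were run on SDS-PAGE, blotted to PVDF and detected by HRP secondaries with ECL. p62/actin ratio calculated.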
# HeLa [3] = assay: Induction of autophagy in human HeLa cells assessed as effect on ratio of LC3-2 to actin at 10 uM after 2 hrs in presence of chloroquine by immunoblot method relative to control; assay type: functional
# Method in brief: (§3)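 Lysis in Tris-HCl pH 7.4 buffer with EDTA, EGTA, DTT, 1% Triton X-100, 1% SDS and protease inhibitors. SDS-PAGE, PVDF transfer, HRP secondary antibodies, ECL detection. LC3-II band expressed as a ratio to actin.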
# HeLa [4] = assay: Induction of autophagy in human HeLa cells assessed as increase in punctate LC3 accumulation at 10 uM after 2 hrs in presence of chloroquine by immunofluorescence method; assay type: functional, cell-based
# Method in brief: (§4)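 They were fixed in 4% paraformaldehyde and permeabilized in Ca/Mg-free PBS with 0.1% Triton X-100 and 0.5% BSA. Staining used anti-LC3 and Alexa Fluor secondaries, with DAPI mounting. LC3 puncta were counted by fluorescence microscopy.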
# HeLa [5] = assay: Induction of autophagy in human HeLa cells assessed as effect on ratio of LC3-2 to actin at 1 uM after 2 hrs in presence of chloroquine by immunoblot method relative to control; assay type: functional; method in brief: as §3
# HeLa [6] = assay: Induction of autophagy in human HeLa cells assessed as effect on ratio of LC3-2 to actin at 20 uM after 2 hrs by immunoblot method relative to control; assay type: functional; method in brief: as §3
# HeLa [7] = assay: Induction of autophagy in human HeLa cells assessed as effect on ratio of SQSTM1/p62 to actin at 20 uM after 2 hrs by immunoblot method relative to control; assay type: functional; method in brief: as §2
# HeLa [8] = assay: Induction of autophagy in human HeLa cells assessed as effect on ratio of SQSTM1/p62 to actin at 10 uM after 2 hrs by immunoblot method relative to control; assay type: functional; method in brief: as §2
# HeLa [9] = assay: Induction of autophagy in human HeLa cells assessed as increase in punctate LC3 accumulation at 10 uM after 2 hrs by immunofluorescence method; assay type: functional, cell-based; method in brief: as §4
# HeLa [10] = assay: Induction of autophagy in human HeLa cells assessed as effect on ratio of LC3-2 to actin at 20 uM after 2 hrs in presence of chloroquine by immunoblot method relative to control; assay type: functional; method in brief: as §3
# HeLa [11] = assay: Induction of autophagy in human HeLa cells assessed as accumulation of membrane vacuoles at 10 uM at 2 hrs by transmission electron microscopic method; assay type: functional, cell-based
# Method in brief: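 HeLa cells treated with 10 μM for 2 h, then washed in PBS, trypsinized and pelleted. Pellets fixed in 4% paraformaldehyde at 4 °C overnight and postfixed in 1% OsO4 in cacodylate buffer for 1 h at RT. They were then dehydrated in ethanol, rinsed in propylene oxide and embedded in Spurr resin. Thin sections examined by TEM.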
# HeLa [12] = assay: Induction of autophagy in human HeLa cells assessed as effect on ratio of SQSTM1/p62 to actin at 20 uM after 2 hrs in presence of chloroquine by immunoblot method relative to control; assay type: functional; method in brief: as §2
# HeLa [13] = assay: Induction of autophagy in human HeLa cells assessed as effect on ratio of LC3-2 to actin at 1 uM after 2 hrs by immunoblot method relative to control; assay type: functional; method in brief: as §3
# HeLa [14] = assay: Induction of autophagy in human HeLa cells assessed as effect on ratio of LC3-2 to actin at 10 uM after 2 hrs by immunoblot method relative to control; assay type: functional; method in brief: as §3
# HeLa [15] = assay: Induction of autophagy in human HeLa cells assessed as effect on ratio of SQSTM1/p62 to actin at 1 uM after 2 hrs in presence of chloroquine by immunoblot method relative to control; assay type: functional; method in brief: as §2
# HeLa [16] = assay: Induction of autophagy in human HeLa cells assessed as effect on ratio of SQSTM1/p62 to actin at 10 uM after 2 hrs in presence of chloroquine by immunoblot method relative to control; assay type: functional; method in brief: as §2
# HeLa [17] = assay: Induction of autophagy in human HeLa cells assessed as effect on ratio of SQSTM1/p62 to actin at 1 uM after 2 hrs by immunoblot method relative to control; assay type: functional; method in brief: as §2
smiles,measurement,setting,value
C=C(C(=O)O)[C@@H](CCCCCCCC)C(=O)O,inhibition,HeLa [1],inactive
same,inhibition,MCF7,inactive
CCN(CC)CCCC(C)Nc1ccnc2cc(Cl)ccc12 (stereo not given) [CHLOROQUINE],fold change (FC),HeLa [2],1.8
COC(=O)C1=CC(OC)=C(Cl)C(=O)C12OC(=O)c1c(O)cc(C)cc1O2 (stereo not given),inhibition,HeLa [1],inactive
same,inhibition,MCF7,inactive
CCCCCCCC1=COC(=O)[C@]12C[C@]1(C(=O)OC)C=C(OC)[C@@]2(Cl)C(=O)[C@]12OC(=O)c1c(O)cc(C)cc1O2,fold change (FC),HeLa [3],12.53
same,Activity,HeLa [4],Active
same,fold change (FC),HeLa [5],10.98
same,fold change (FC),HeLa [6],2.9
same,fold change (FC),HeLa [7],2.84
same,fold change (FC),HeLa [8],3.61
same,Activity,HeLa [9],Active
same,fold change (FC),HeLa [10],10.86
same,Activity,HeLa [11],Active
same,fold change (FC),HeLa [12],1.94
same,fold change (FC),HeLa [13],1.03
same,fold change (FC),HeLa [14],0.79
same,fold change (FC),HeLa [15],2.84
same,fold change (FC),HeLa [16],2.19
same,fold change (FC),HeLa [17],2.76

# Source: ChEMBL document CHEMBL4000167, “Chlorotheolides A and B, Spiroketals Generated via Diels-Alder Reactions in the Endophytic Fungus Pestalotiopsis theae” (J Nat Prod, 2016)
